Most compounds without a hit are left out; they make up all but 1.8% or so of the library.
TPT1 inhibitor – inhibitors of Candida albicans tRNA 2'-phosphotransferase TPT1; actives 0.81% (n = 300,000); recombinant caTPT1, FP RNA substrate dephosphorylation; inhibition, % at 5 µM;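 active means inhibition above the mean of all tested compounds plus 3 SD, set per screening campaign, cut at about 24% in these data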;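 further: plate controls were DMSO alone for no effect and ferristatin control at 100 nM for full effect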
SENP1 inh – SENP1 (human) catalytic domain inhibition. inhibition, % at 10 µM. AID 624204. recombinant SENP1 catalytic domain, CyPet-SUMO1-YPet FRET cleavage. actives 0.21% (n = 360,000). Q9P0U3;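 active means inhibition at least 30% at 10 µM, raw YFP signal under a set limit, fluorescence ratio 0.5 to 1.5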;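 further: 0% = enzyme with DMSO and 100% = no enzyme wells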
Target sequence (Q9P0U3 419-644 limits assumed): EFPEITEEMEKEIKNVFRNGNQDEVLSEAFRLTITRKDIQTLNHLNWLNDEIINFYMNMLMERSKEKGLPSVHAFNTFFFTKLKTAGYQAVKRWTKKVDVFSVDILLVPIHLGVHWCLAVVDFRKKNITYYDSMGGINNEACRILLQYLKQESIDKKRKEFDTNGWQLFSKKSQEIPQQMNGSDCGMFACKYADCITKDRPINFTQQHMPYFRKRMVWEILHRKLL
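Test system: human SENP1 catalytic domain; medium: Tris pH 8 buffer plus EDTA, NaCl, BME, BSA, NP40, catalase; incubation: 50 min reaction at room temperature; technique: FRET, CFP and YFP emission; controls: no-enzyme low control and enzyme-plus-DMSO high control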
CSN deneddyl inh – CSN deneddylation inhibition. Purified CSN, SCF-Nedd8-OG deneddylation, fluorescence polarization. actives 0.38% (n = 360,000). Q92905. inhibition, % at 12.5 µM;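 active means pattern-corrected inhibition above about 35%, with an unprinted fluorescence ratio check between 0.5 and 1.5, limit read from the data, passing the limit was not always enough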;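 further: 0% = enzyme with substrate and 100% = substrate without enzyme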
Target sequence (Q92905 whole entry, looked up, one chain of several): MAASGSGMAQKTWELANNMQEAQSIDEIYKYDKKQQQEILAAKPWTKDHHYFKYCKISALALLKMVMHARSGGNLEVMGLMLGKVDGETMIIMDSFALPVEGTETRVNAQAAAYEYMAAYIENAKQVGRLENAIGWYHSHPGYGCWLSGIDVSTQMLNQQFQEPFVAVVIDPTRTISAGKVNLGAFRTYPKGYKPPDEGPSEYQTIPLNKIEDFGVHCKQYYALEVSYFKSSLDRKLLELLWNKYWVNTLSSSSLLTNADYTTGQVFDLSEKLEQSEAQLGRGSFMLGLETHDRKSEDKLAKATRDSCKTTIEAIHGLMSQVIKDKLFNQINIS
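Detection – fluorescence polarization · System – HEK293T-derived human Csn5 enzyme · Controls – substrate-only high control, full reaction low control · Timing – 90 min, room temperature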
Rpn11 block – Rpn11 (human) deubiquitinase inhibition. O00487. human 26S proteasome, Ub4-pepOG fluorescence polarization; 20S core pre-blocked with epoxomicin. calls only at 20 µM. actives 0.59% (n = 360,000);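 active means inhibition at 20 µM, scaled to each plate's controls, above about 33%, limit read from the data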
HNF4A DNA FP – change in binding of human HNF4 alpha to DNA; activity change, % at 10 µM; HNF4a-FITC DNA binding, fluorescence polarization, 1 h; actives 0.3% (n = 360,000); P41235; AID 1224865; in the data active means activity change above about 30%, passing the limit was not always enough
UBC9 SUMO inh – inhibitors of human SUMOylation (UBC9) | inhibition, % at 35 µM | actives 0.36% (n = 290,000) | HTRF SUMOylation assay, SAE1/SAE2 + UBC9, in vitro; in the data active means inhibition above about 50%, passing the limit was not always enough
caTPT1 confirm – TPT1 (C. albicans) inhibition, confirmation | shares compounds with TPT1 inhibitor | recombinant caTPT1, fluorescence polarization, RNase T1 coupled | inhibition, % at 5 µM | actives 74% (n = 2,400) | AID 2149;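 active means inhibition above the primary screen limit, the mean inhibition of all tested compounds plus 3 SD, cut at about 25% in these data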
RNase T1 counter – RNase T1 inhibition in TPT1 counter-screen; shares compounds with TPT1 inhibitor; RNase T1 cleavage, fluorescence polarization, 1536-well; inhibition, % at 5 µM; actives 83% (n = 2,400); AID 2153;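 active means inhibition above the solvent-only control well mean plus 3 SD, limit set per screening run, cut at about 23% in these data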;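 further: plate controls were DMSO wells with enzyme for no effect and wells without RNase T1 for full effect; inhibitors block cleavage so intact labeled substrate keeps polarization high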
* marks the source's active call; other numbers are inactive results; i = inactive; . = not tested or not shown; + = active, no number.

SMILES	TPT1 inhibitor	SENP1 inh	CSN deneddyl inh	Rpn11 block	HNF4A DNA FP	UBC9 SUMO inh	caTPT1 confirm	RNase T1 counter
O=[N+]([O-])c1ccc(/C=N/Nc2nc3ccccc3o2)cc1	-5	5	8	i	-4	20	.	.
Cc1ccc(NS(=O)(=O)c2cc([N+](=O)[O-])ccc2NNC(=S)Nc2cccc(Cl)c2)c(C)c1	36*	54*	18	+	30	12	37*	46*
Cc1cc(C(=O)O)ccc1-n1c(C)cc(/C=C(/C#N)C(=O)Nc2ccccc2)c1C	-3	-12	-7	i	0	32	.	.
O=c1c2ccccc2nnn1CSc1ccccc1F	-3	10	-5	i	5	-6	.	.
COc1ccc(CCC(C)Nc2cccc(C)c2)cc1 (stereo not given)	1	1	1	i	3	-14	.	.
CC(=O)c1ccc(Nc2ccc([N+](=O)[O-])c3nonc23)cc1	30*	19	9	i	13	15	37*	52*
COc1ccc(/C=C/C(=O)c2ccncc2)c2ccccc12	63*	-27	1	i	1	43	73*	81*
CC1(C)CC(=O)C2=C(C1)OC(N)=C(C#N)C21CCN(Cc2ccccc2)CC1	27*	-67	-1	i	1	-2	22	32*
CCCN1C=CC(=C/C=C(\C#N)C(=O)OCC)C=C1	181*	.	.	.	.	7	190*	177*
O=C(NCCc1c[nH]c2ccccc12)C(=O)NCC(c1ccco1)N1CCN(c2ccccc2F)CC1 (stereo not given)	51*	1	-4	i	2	-3	2	5
S=C1CCSc2ccc(Cl)cc2N1	.	0	0	i	0	-24	.	.
COc1ccc(OCC(=O)N/N=C/C(C)=C/c2ccco2)c(Br)c1	4	-3	10	i	4	18	.	.
CC(=O)/C(=N/Nc1ccccc1Cl)Sc1nnc(C(O)c2ccccc2)n1-c1ccccc1 (stereo not given)	48*	0	-6	i	0	-1	6	6
CC[n+]1c(/C=C/N(C)c2ccccc2)oc2ccccc21	36*	2	27	.	26	14	49*	61*
Cc1cccc(N/C=C/c2onc(C)c2[N+](=O)[O-])c1	62*	6	1	i	3	-10	64*	73*
O=C(C(=O)N1CCCCCC1)c1c[nH]c2ccccc12	.	-1	-4	i	-1	-24	.	.
CCN(CC)c1ccc2c(c1)oc(=O)c1c(Cl)cc(=O)oc12	25*	-25	-31	i	-23	8	37*	50*
CN1C(=O)C(N=Nc2ccccc2C(=O)O)N(C)C1=S (stereo not given)	41*	56*	8	i	14	-4	41*	61*
O=C1C2C3C=CC(CC3)C2C(=O)N1/N=C/c1ccc(O)cc1 (stereo not given)	-4	1	5	i	2	9	.	.
CN1/C(=C\C=C(/C#N)C(=O)Nc2ccccc2F)C(C)(C)c2ccccc21	123*	-23	123	.	102	4	95*	93*
CCCN1CCc2c(sc(NC(=S)NC(=O)c3ccccc3)c2C#N)C1	88*	-37	-98	.	93	22	62*	71*
O=C1CC(NC(=O)c2ccc(Cl)cc2)C(=O)N1 (stereo not given)	133*	3	-1	i	-2	13	11	21
CCCn1c(NC(=O)CCNC(=O)c2ccccc2Cl)nc2ccccc21	.	-6	1	i	-1	.	.	.
Cc1ccccc1N(CC(=O)N/N=C/c1ccc(F)cc1)C(=O)c1ccccc1	0	3	7	i	-1	-9	.	.
COc1ccc(C2NC3=C(CCCC3)C(C#N)(C#N)C2(C#N)C#N)cc1 (stereo not given)	33*	.	.	.	.	21	34*	47*
SMILES	TPT1 inhibitor	SENP1 inh	CSN deneddyl inh	Rpn11 block	HNF4A DNA FP	UBC9 SUMO inh	caTPT1 confirm	RNase T1 counter
CN1/C(=C\C=C2/SC(=S)NC2=O)C(C)(C)c2ccccc21	106*	39	-101	.	-4	3	111*	106*
CC1(C)CC(=O)C(C2=NC3(CCCCCC3)Cc3ccccc32)=C(O)C1	28*	-2	1	i	2	24	-1	4
O=C(NCCC1=CCCCC1)C(=O)NCC(c1ccco1)N1CCN(c2ccc(F)cc2)CC1 (stereo not given)	2	2	-7	i	1	-9	.	.
OCC1(CCc2ccccc2)CCCN(CCCc2ccccc2)C1 (stereo not given)	-1	-6	-10	i	1	5	.	.
CCOC(=O)/C(C#N)=C/c1cc(C)n(-c2ccccc2)c1C	4	-5	0	i	-1	-2	.	.
Cc1ccc(-c2ccc(/C=N\NC(=O)c3cc4c(ccc5ccccc54)o3)o2)cc1[N+](=O)[O-]	-2	3	1	i	6	22	.	.
COC(=O)c1c(N)sc2c1CCN(c1ncc(C(F)(F)F)cc1Cl)C2	11	8	9	i	-3	-3	.	.
CC(C)n1cc(CN2CCC(C(=O)Nc3cccc(-c4cccc(Cl)c4)c3)CC2)cn1	1	-3	0	i	7	-1	.	.
CCNC(=O)c1cc2c(=O)n3cccc(C)c3nc2n(Cc2ccc(C)cc2)c1=N	2	-16	-6	i	5	11	.	.
NC(=O)c1ccsc1NC(=O)c1ccc(S(=O)(=O)N2CCCc3ccccc32)cc1	2	0	4	i	2	1	.	.
COC(=O)c1ccccc1CSc1nsc(/C=C/N(C)C)c1C#N	92*	6	16	.	55*	-8	35*	48*
COc1cccc(S(=O)(=O)Nc2ccc(C(=O)NCc3ccco3)cc2)c1	28*	-2	5	i	-2	15	6	9
O=C(Nc1cccc(S(=O)(=O)N2CCCCC2)c1)c1cc2ccccc2o1	.	-10	3	i	5	.	.	.
CCN1CCS/C1=C/C=C/C1=[N+](CC)CCS1	25*	-29	-15	i	15	0	25*	33*
COc1ccc(C2C(C#N)=C(N)N(c3sc4c(c3C#N)CCCC4)C3=C2C(=O)CC(C)(C)C3)cc1OC (stereo not given)	28*	28	21	i	2	0	14	17
C=CCn1c(SCC(=O)N(CC)C2CCS(=O)(=O)C2)nc2ccccc2c1=O (stereo not given)	52*	1	0	i	-4	-14	13	15

Screening results as filed in PubChem.
